Measurements: ChEMBL document CHEMBL3046139, “Preparation and phytotoxicity of novel kaurane diterpene amides with potential use as herbicides” (J Agric Food Chem, 2008)
The source made the active and inactive calls.

Legend:
Assay type in all cases: functional, organism-based
Lactuca sativa [1] = experiment: Phytotoxicity in Lactuca sativa cv. Grand Rapids (lettuce) assessed as inhibition of shoot length at 1 mM measured 5 days post compound treatment
Outline: (§1)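 Test solutions in deionized water, buffered with 10 mM MES and adjusted to pH 6.0-6.5 with NaOH. Concentrations below 10^-3 M made by dilution series. Osmotic pressure 30-38 mOsmolar. Petri dishes sealed with Parafilm and kept in the dark at 25 °C for 5 days, in triplicate. Seed counted as germinated when radicle was at least 0.2 mm. Radicle and shoot lengths measured by pachymeter with dishes held at 4 °C. Results given as percent difference from untreated control means. Student's t-test, P ≤ 0.05.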

Lactuca sativa [2] = experiment: Phytotoxicity in Lactuca sativa cv. Grand Rapids (lettuce) assessed as inhibition of seed germination at 10 uM measured 5 days post compound treatment; outline: as §1
Lactuca sativa [3] = experiment: Phytotoxicity in Lactuca sativa cv. Grand Rapids (lettuce) assessed as inhibition of radicle length at 1 mM measured 5 days post compound treatment; outline: as §1
Lactuca sativa [4] = experiment: Phytotoxicity in Lactuca sativa cv. Grand Rapids (lettuce) assessed as inhibition of seed germination at 0.1 uM measured 5 days post compound treatment; outline: as §1
Lactuca sativa [5] = experiment: Phytotoxicity in Lactuca sativa cv. Grand Rapids (lettuce) assessed as inhibition of seed germination at 1 mM measured 5 days post compound treatment; outline: as §1
Lactuca sativa [6] = experiment: Stimulation of radicle growth in Lactuca sativa cv. Grand Rapids (lettuce) at 0.1 uM measured 5 days post compound treatment; outline: as §1
Lactuca sativa [7] = experiment: Stimulation of shoot growth in Lactuca sativa cv. Grand Rapids (lettuce) at 0.1 uM measured 5 days post compound treatment; outline: as §1
Lactuca sativa [8] = experiment: Stimulation of radicle growth in Lactuca sativa cv. Grand Rapids (lettuce) at 10 uM measured 5 days post compound treatment; outline: as §1
Lactuca sativa [9] = experiment: Stimulation of shoot growth in Lactuca sativa cv. Grand Rapids (lettuce) at 10 uM measured 5 days post compound treatment; outline: as §1
Lactuca sativa [10] = experiment: Stimulation of seed germination in Lactuca sativa cv. Grand Rapids (lettuce) at 1 mM measured 5 days post compound treatment; outline: as §1
Lactuca sativa [11] = experiment: Stimulation of seed germination in Lactuca sativa cv. Grand Rapids (lettuce) at 0.1 uM measured 5 days post compound treatment; outline: as §1

C=C1C[C@@]23CC[C@H]4[C@@](C)(CCC[C@@]4(C)C(=O)Nc4ccccc4)[C@@H]2CC[C@@H]1C3
active: inhibition (Lactuca sativa [1]) | inhibition (Lactuca sativa [2]) | inhibition (Lactuca sativa [3]) | inhibition (Lactuca sativa [4]) | inhibition (Lactuca sativa [5])

C=C1C[C@@]23CC[C@@H]4[C@](C)(C(=O)N5CCNCC5)CCC[C@@]4(C)C2=CC[C@@H]1C3
active: Activity (Lactuca sativa [6]) | inhibition (Lactuca sativa [1]) | Activity (Lactuca sativa [7]) | Activity (Lactuca sativa [8]) | inhibition (Lactuca sativa [2]) | Activity (Lactuca sativa [9]) | inhibition (Lactuca sativa [3]) | inhibition (Lactuca sativa [4]) | inhibition (Lactuca sativa [5])

C=C1C[C@@]23CC[C@H]4[C@@](C)(CCC[C@@]4(C)C(=O)NCCCCCC)[C@@H]2CC[C@@H]1C3
active: inhibition (Lactuca sativa [1]) | inhibition (Lactuca sativa [2]) | inhibition (Lactuca sativa [3]) | inhibition (Lactuca sativa [4]) | inhibition (Lactuca sativa [5])

C=C1C[C@]23C[C@@]1(O)CC[C@H]2[C@@]12C=C[C@H](O)[C@@](C)(C(=O)O1)[C@H]2[C@@H]3C(=O)O
active: Activity (Lactuca sativa [10])

C=C1C[C@@]23CC[C@H]4[C@@](C)(CCC[C@@]4(C)C(=O)NCCN)[C@@H]2CC[C@@H]1C3
active: inhibition (Lactuca sativa [1]) | inhibition (Lactuca sativa [2]) | inhibition (Lactuca sativa [3]) | inhibition (Lactuca sativa [4]) | inhibition (Lactuca sativa [5])

C=C1C[C@@]23CC[C@@H]4[C@](C)(C(=O)Nc5ccccc5)CCC[C@@]4(C)C2=CC[C@@H]1C3
active: inhibition (Lactuca sativa [1]) | inhibition (Lactuca sativa [2]) | inhibition (Lactuca sativa [3]) | inhibition (Lactuca sativa [4]) | inhibition (Lactuca sativa [5])

C=C1C[C@@]23CC[C@H]4[C@@](C)(CCC[C@@]4(C)C(=O)N4CCOCC4)[C@@H]2CC[C@@H]1C3
active: inhibition (Lactuca sativa [1]) | inhibition (Lactuca sativa [2]) | inhibition (Lactuca sativa [3]) | inhibition (Lactuca sativa [4]) | inhibition (Lactuca sativa [5])

C=C1C[C@@]23CC[C@@H]4[C@](C)(C(=O)NC5CCCCC5)CCC[C@@]4(C)C2=CC[C@@H]1C3
active: inhibition (Lactuca sativa [1]) | inhibition (Lactuca sativa [2]) | inhibition (Lactuca sativa [3]) | inhibition (Lactuca sativa [4]) | inhibition (Lactuca sativa [5])

C=C1C[C@@]23CC[C@H]4[C@@](C)(CCC[C@@]4(C)C(=O)NCCCCN)[C@@H]2CC[C@@H]1C3
active: inhibition (Lactuca sativa [1]) | inhibition (Lactuca sativa [3]) | Activity (Lactuca sativa [11]) | inhibition (Lactuca sativa [5])

C=C1C[C@@]23CC[C@H]4[C@@](C)(CCC[C@@]4(C)C(=O)NC4CCCCC4)[C@@H]2CC[C@@H]1C3
active: inhibition (Lactuca sativa [1]) | inhibition (Lactuca sativa [2]) | inhibition (Lactuca sativa [3]) | inhibition (Lactuca sativa [4]) | inhibition (Lactuca sativa [5])

C=C1C[C@@]23CC[C@@H]4[C@](C)(C(=O)NCCCCN)CCC[C@@]4(C)C2=CC[C@@H]1C3
active: inhibition (Lactuca sativa [1]) | inhibition (Lactuca sativa [3]) | Activity (Lactuca sativa [11]) | inhibition (Lactuca sativa [5])

C=C1C[C@@]23CC[C@@H]4[C@](C)(C(=O)NCCCN)CCC[C@@]4(C)C2=CC[C@@H]1C3
active: inhibition (Lactuca sativa [1]) | inhibition (Lactuca sativa [2]) | inhibition (Lactuca sativa [3]) | inhibition (Lactuca sativa [4]) | inhibition (Lactuca sativa [5])

C=C1C[C@@]23CC[C@@H]4[C@](C)(C(=O)NCCCCCC)CCC[C@@]4(C)C2=CC[C@@H]1C3
active: inhibition (Lactuca sativa [1]) | inhibition (Lactuca sativa [2]) | inhibition (Lactuca sativa [3]) | inhibition (Lactuca sativa [4]) | inhibition (Lactuca sativa [5])

C=C1C[C@@]23CC[C@H]4[C@@](C)(CCC[C@@]4(C)C(=O)N4CCNCC4)[C@@H]2CC[C@@H]1C3
active: Activity (Lactuca sativa [6]) | inhibition (Lactuca sativa [1]) | Activity (Lactuca sativa [7]) | Activity (Lactuca sativa [8]) | inhibition (Lactuca sativa [2]) | Activity (Lactuca sativa [9]) | inhibition (Lactuca sativa [3]) | inhibition (Lactuca sativa [4]) | inhibition (Lactuca sativa [5])

C=C1C[C@@]23CC[C@H]4[C@@](C)(CCC[C@@]4(C)C(=O)NCCCN)[C@@H]2CC[C@@H]1C3
active: inhibition (Lactuca sativa [1]) | inhibition (Lactuca sativa [2]) | inhibition (Lactuca sativa [3]) | inhibition (Lactuca sativa [4]) | inhibition (Lactuca sativa [5])

C=C1C[C@@]23CC[C@@H]4[C@](C)(C(=O)NCCN)CCC[C@@]4(C)C2=CC[C@@H]1C3
active: inhibition (Lactuca sativa [1]) | inhibition (Lactuca sativa [2]) | inhibition (Lactuca sativa [3]) | inhibition (Lactuca sativa [4]) | inhibition (Lactuca sativa [5])

C=C1C[C@@]23CC[C@@H]4[C@](C)(C(=O)N5CCOCC5)CCC[C@@]4(C)C2=CC[C@@H]1C3
active: inhibition (Lactuca sativa [1]) | inhibition (Lactuca sativa [2]) | inhibition (Lactuca sativa [3]) | inhibition (Lactuca sativa [4]) | inhibition (Lactuca sativa [5])
